ChEMBL document CHEMBL3734704, “Synthesis and Biological Evaluation of Novel Bouchardatine Derivatives as Potential Adipogenesis/Lipogenesis Inhibitors for Antiobesity Treatment” (J Med Chem, 2015)
Calls of active or inactive are those of the source. The calls are words filed in the database; no cut-off is given here.

How the values were obtained:
HepG2 [1] = test: Decrease in triglyceride level in human HepG2 cells at 1 uM after 24 hrs by GPO-POD assay in presence of 0.5 mM oleic acid sodium; format: functional
How it was run: (§1)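 HepG-2 cells seeded, then after 24 h exposed to 0.5 mM oleic acid sodium plus compound (1 µM; dose series up to 10 µM) for 24 h, DMSO vehicle. Cells lysed in 0.2% Triton X-100 for 1 h, sonicated, centrifuged. Triglyceride measured by GPO-POD kit and cholesterol by kit, both normalized to BCA protein; n = 3.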

HepG2 [2] = test: Decrease in cholesterol level in human HepG2 cells at 1 uM after 24 hrs by […] assay in presence of 0.5 mM oleic acid sodium; format: functional; how it was run: as §1
[3] = Decrease in triglyceride level in mouse 3T3L1 cells at 1 uM measured during 0 to 3 days by oil red O staining based microscopic analysis; format: functional, cell-based; conditions: 3T3-L1
How it was run: (§2)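 3T3-L1 cells given 1 µM compound during day 0-3, 0-6, 0-9, 3-6, 3-9 or 6-9 of differentiation. On Day 9, intracellular lipid measured by TG assay (Triton lysate, GPO-POD kit, per protein) and by Oil Red O staining with microscopy; n = 3.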

3T3-L1 [4] = test: Decrease in lipid droplet accumulation in mouse 3T3L1 cells at 1 uM measured during 0 to 3,0 to 6,0 to 9, 3 to 6, 3 to 9 and 6 to 9 days by oil red O staining based microscopic analysis; format: functional, cell-based; how it was run: as §2
[5] = Cell cycle arrest in mouse 3T3L1 cells assessed as number of cells at S phase at 1 uM after 24 hrs by flow cytometry (reference value: 18.1%); format: functional, cell-based; conditions: 3T3-L1
[6] = Cell cycle arrest in mouse 3T3L1 cells assessed as number of cells at G2/M phase at 1 uM after 24 hrs by flow cytometry (reference value: 37.2%); format: functional, cell-based; conditions: 3T3-L1
[7] = Cell cycle arrest in mouse 3T3L1 cells assessed as number of cells at G0/G1 phase at 0.3 uM after 24 hrs by flow cytometry (reference value: 37.6%); format: functional, cell-based; conditions: 3T3-L1
[8] = Cell cycle arrest in mouse 3T3L1 cells assessed as number of cells at G0/G1 phase at 1 uM after 24 hrs by flow cytometry (reference value: 37.6%); format: functional, cell-based; conditions: 3T3-L1
3T3-L1 [9] = test: Induction of apoptosis in mouse 3T3L1 cells assessed as early apoptotic cells at 3 uM after 24 hrs by annexin-V-FITC and PI staining based flow cytometry (reference value: 0.56%); format: functional
3T3-L1 [10] = test: Induction of apoptosis in mouse 3T3L1 cells assessed as late apoptotic cells at 3 uM after 24 hrs by annexin-V-FITC and PI staining based flow cytometry (reference value: 0.03%); format: functional
3T3-L1 [11] = test: Induction of apoptosis in mouse 3T3L1 cells assessed as early apoptotic cells at 0.3 uM after 24 hrs by annexin-V-FITC and PI staining based flow cytometry (reference value: 0.56%); format: functional
3T3-L1 [12] = test: Induction of apoptosis in mouse 3T3L1 cells assessed as late apoptotic cells at 0.3 uM after 24 hrs by annexin-V-FITC and PI staining based flow cytometry (reference value: 0.03%); format: functional
3T3-L1 [13] = test: Induction of apoptosis in mouse 3T3L1 cells assessed as viable cells at 1 uM after 24 hrs by annexin-V-FITC and PI staining based flow cytometry (reference value: 98.95%); format: functional; conditions: 3T3-L1, 24 h, read-out: Activity
3T3-L1 [14] = test: Induction of apoptosis in mouse 3T3L1 cells assessed as early apoptotic cells at 1 uM after 24 hrs by annexin-V-FITC and PI staining based flow cytometry (reference value: 0.56%); format: functional
[15] = Downregulation of C/EBP alpha mRNA level in mouse 3T3L1 cells at 0.3 to 3 uM after 24 hrs by RT-PCR analysis; format: functional, cell-based; conditions: 3T3-L1
How it was run: (§3)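 3T3-L1 preadipocytes in adipogenic cocktail with compound (0.3-3.0 µM; 3 µM for the 2 h and 24 h time course). Total RNA extracted, cDNA made from 1 µg RNA with oligo primer, then PCR: 95 °C 10 min, 35 cycles of 95 °C 30 s, annealing 45 s, 72 °C 1 min, final 72 °C 10 min. Normalized to actin; n = 3.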

[16] = Downregulation of SREBP-1c mRNA level in mouse 3T3L1 cells at 0.3 to 3 uM after 24 hrs by RT-PCR analysis; format: functional, cell-based; conditions: 3T3-L1; how it was run: as §3
[17] = Downregulation of C/EBP alpha level in mouse 3T3L1 cells at 0.3 to 3 uM after 3 days by western blot analysis; format: functional, cell-based; conditions: 3T3-L1
How it was run: (§4)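 3T3-L1 preadipocytes incubated in adipogenic cocktail with or without compound (0.3, 1.0, 3.0 µM) for the stated periods. Protein levels measured by Western blot (RIPA lysis, PVDF, BSA block, primary 16 h at 4 °C, HRP secondary), normalized to GAPDH/Tubulin and expressed relative to controls; n = 3.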

[18] = Downregulation of PPAR-gamma level in mouse 3T3L1 cells at 0.3 to 3 uM after 3 days by western blot analysis; format: functional, cell-based; conditions: 3T3-L1; how it was run: as §4
[19] = molecular target: T1, Serine/threonine-protein kinase STK11 (Mus musculus) (UniProt Q9WTK7); test: Activation of LKB1-mediated ACC in mouse 3T3L1 cells assessed as increase in phophorylated ACC level at 3 uM after 3 days by western blot analysis; format: cell-based; conditions: 3T3-L1
T1 sequence (whole entry): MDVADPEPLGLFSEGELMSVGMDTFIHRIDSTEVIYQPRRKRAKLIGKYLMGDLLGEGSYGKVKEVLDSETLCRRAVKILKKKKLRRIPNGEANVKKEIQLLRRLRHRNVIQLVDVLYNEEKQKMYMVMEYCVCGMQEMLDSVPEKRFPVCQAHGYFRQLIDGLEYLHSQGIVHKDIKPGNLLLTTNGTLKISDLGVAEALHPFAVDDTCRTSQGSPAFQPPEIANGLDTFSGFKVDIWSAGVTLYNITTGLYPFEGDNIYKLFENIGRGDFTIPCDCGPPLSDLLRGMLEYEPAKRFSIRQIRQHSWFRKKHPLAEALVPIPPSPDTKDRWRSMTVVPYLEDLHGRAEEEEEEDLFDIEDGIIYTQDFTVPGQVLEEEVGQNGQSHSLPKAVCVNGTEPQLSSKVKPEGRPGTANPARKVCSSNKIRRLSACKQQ

[20] = molecular target: T1, Serine/threonine-protein kinase STK11 (Mus musculus); test: Activation of LKB1-mediated AMPK in mouse 3T3L1 cells assessed as increase in phophorylated AMPK alpha at Thr 172 residue level at 3 uM after 10 mins by western blot analysis; format: cell-based; conditions: 3T3-L1
How it was run: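 3T3-L1 preadipocytes held in adipogenic cocktail with or without compound at 3 µM, time course (10 min, 2 h, 24 h) during differentiation. Lysis in RIPA with protease/phosphatase inhibitors, SDS-PAGE, PVDF, BSA block, primary antibody 16 h at 4 °C, HRP secondary. Bands normalized to GAPDH, with the 10 min DMSO group set as 100%; n = 3.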

[21] = Downregulation of PPAR-gamma mRNA level in mouse 3T3L1 cells at 3 uM after 24 hrs by RT-PCR analysis; format: functional, cell-based; conditions: 3T3-L1; how it was run: as §3

O=Cc1c(-c2nc(NCCN3CCCC3)c3ccccc3n2)[nH]c2ccccc12
inhibition (INH) (HepG2 [1]): 70% | inhibition (INH) (HepG2 [2]): <10% | inhibition [3]: 85% | inhibition (3T3-L1 [4]): Active | Activity [5]: 5.2% | Activity [6]: 46.9% | Activity [7]: 51.8% | Activity [8]: 42.9% | Activity (3T3-L1 [9]): 0.39% | Activity (3T3-L1 [10]): 0.42% | Activity (3T3-L1 [11]): 1.58% | Activity (3T3-L1 [12]): 0.47% | viability at 1 µM (3T3-L1 [13]): 98% | Activity (3T3-L1 [14]): 0.84% | inhibition [15]: Active | inhibition [16]: Active | inhibition [17]: Active | inhibition [18]: Active | Activity [19]: Active | Activity [20]: Active | inhibition [21]: Active
